Test system: Fibroblast
Assay: Multiplex assay against human fibroblast
Assay type: toxicity, cell-based
Procedure, shortened: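 Four dyes were applied at seeding to live cells: Hoechst33342, BioTracker Green Microtubule Cytoskeleton Dye, MitoTracker Red and Annexin V Alexa Fluor 680. Imaging after compound addition used a CQ1 microscope at 37°C and 5% CO2. CellPathfinder machine-learning gating then sorted cells into Hoechst high-intensity objects or normal cells, normal cells into healthy, pyknosed or fragmented nuclei, and pyknosed cells into mitotic or apoptotic, with tubulin, mitochondrial-mass and membrane-permeability phenotypes given as per cents of healthy-nucleus cells.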

[1] = 12 h, 1 µM, compound concentration 1 uM, replicate 1
[2] = 12 h, 1 µM, compound concentration 1 uM, replicate 2
[3] = 12 h, 10 µM, compound concentration 10 uM, replicate 1
[4] = 12 h, 10 µM, compound concentration 10 uM, replicate 2
[5] = 24 h, 1 µM, compound concentration 1 uM, replicate 1
[6] = 24 h, 1 µM, compound concentration 1 uM, replicate 2
[7] = 24 h, 10 µM, compound concentration 10 uM, replicate 1
[8] = 24 h, 10 µM, compound concentration 10 uM, replicate 2
[9] = 48 h, 1 µM, compound concentration 1 uM, replicate 1
[10] = 48 h, 1 µM, compound concentration 1 uM, replicate 2
[11] = 48 h, 10 µM, compound concentration 10 uM, replicate 1
[12] = 48 h, 10 µM, compound concentration 10 uM, replicate 2

## CC(C)(C)NC[C@H](O)COc1nsnc1N1CCOCC1 [TIMOLOL]
[1]
  Population Apoptotic (%): 71%
  Population Fragmented Nuclei (%): 22%
  Population Healthy Nuclei (%): 51%
  Population Hoechst High Intensity Objects (%): 14%
  Population Membrane Permeable-Phenotype (%): 14%
  Population Mitochondria Different-Phenotype (%): 1%
  Population Mitotic Cells (%): 28%
  Population Normal (%): 85%
  Population Pyknosed Nuclei (%): 25%
  Population Tubulin-Different-Phenotype (%): 25%
[2]
  Population Apoptotic (%): 100%
  Population Fragmented Nuclei (%): 5%
  Population Healthy Nuclei (%): 88%
  Population Hoechst High Intensity Objects (%): 8%
  Population Membrane Permeable-Phenotype (%): 8%
  Population Mitochondria Different-Phenotype (%): 11%
  Population Mitotic Cells (%): 0%
  Population Normal (%): 92%
  Population Pyknosed Nuclei (%): 5%
  Population Tubulin-Different-Phenotype (%): 18%
[3]
  Population Apoptotic (%): 60%
  Population Fragmented Nuclei (%): 28%
  Population Healthy Nuclei (%): 40%
  Population Hoechst High Intensity Objects (%): 14%
  Population Membrane Permeable-Phenotype (%): 33%
  Population Mitochondria Different-Phenotype (%): 0%
  Population Mitotic Cells (%): 39%
  Population Normal (%): 85%
  Population Pyknosed Nuclei (%): 31%
  Population Tubulin-Different-Phenotype (%): 47%
  Total Cell Count: 105
[4]
  Population Apoptotic (%): 33%
  Population Fragmented Nuclei (%): 8%
  Population Healthy Nuclei (%): 79%
  Population Hoechst High Intensity Objects (%): 3%
  Population Membrane Permeable-Phenotype (%): 4%
  Population Mitochondria Different-Phenotype (%): 7%
  Population Mitotic Cells (%): 66%
  Population Normal (%): 96%
  Population Pyknosed Nuclei (%): 11%
  Population Tubulin-Different-Phenotype (%): 4%
[5]
  Population Apoptotic (%): 60%
  Population Fragmented Nuclei (%): 19%
  Population Healthy Nuclei (%): 53%
  Population Hoechst High Intensity Objects (%): 12%
  Population Membrane Permeable-Phenotype (%): 26%
  Population Mitochondria Different-Phenotype (%): 0%
  Population Mitotic Cells (%): 39%
  Population Normal (%): 87%
  Population Pyknosed Nuclei (%): 27%
  Population Tubulin-Different-Phenotype (%): 30%
[6]
  Population Apoptotic (%): 50%
  Population Fragmented Nuclei (%): 11%
  Population Healthy Nuclei (%): 81%
  Population Hoechst High Intensity Objects (%): 5%
  Population Membrane Permeable-Phenotype (%): 2%
  Population Mitochondria Different-Phenotype (%): 18%
  Population Mitotic Cells (%): 50%
  Population Normal (%): 94%
  Population Pyknosed Nuclei (%): 6%
  Population Tubulin-Different-Phenotype (%): 21%
[7]
  Population Apoptotic (%): 65%
  Population Fragmented Nuclei (%): 22%
  Population Healthy Nuclei (%): 49%
  Population Hoechst High Intensity Objects (%): 16%
  Population Membrane Permeable-Phenotype (%): 58%
  Population Mitochondria Different-Phenotype (%): 2%
  Population Mitotic Cells (%): 34%
  Population Normal (%): 83%
  Population Pyknosed Nuclei (%): 27%
  Population Tubulin-Different-Phenotype (%): 58%
  Total Cell Count: 99
[8]
  Population Apoptotic (%): 41%
  Population Fragmented Nuclei (%): 7%
  Population Healthy Nuclei (%): 81%
  Population Hoechst High Intensity Objects (%): 2%
  Population Membrane Permeable-Phenotype (%): 3%
  Population Mitochondria Different-Phenotype (%): 5%
  Population Mitotic Cells (%): 58%
  Population Normal (%): 97%
  Population Pyknosed Nuclei (%): 11%
  Population Tubulin-Different-Phenotype (%): 4%
[9]
  Population Apoptotic (%): 64%
  Population Fragmented Nuclei (%): 29%
  Population Healthy Nuclei (%): 53%
  Population Hoechst High Intensity Objects (%): 10%
  Population Membrane Permeable-Phenotype (%): 22%
  Population Mitochondria Different-Phenotype (%): 2%
  Population Mitotic Cells (%): 35%
  Population Normal (%): 89%
  Population Pyknosed Nuclei (%): 16%
  Population Tubulin-Different-Phenotype (%): 34%
[10]
  Population Apoptotic (%): 33%
  Population Fragmented Nuclei (%): 12%
  Population Healthy Nuclei (%): 84%
  Population Hoechst High Intensity Objects (%): 15%
  Population Membrane Permeable-Phenotype (%): 14%
  Population Mitochondria Different-Phenotype (%): 1%
  Population Mitotic Cells (%): 66%
  Population Normal (%): 84%
  Population Pyknosed Nuclei (%): 3%
  Population Tubulin-Different-Phenotype (%): 23%
  Total Cell Count: 106
[11]
  Population Apoptotic (%): 47%
  Population Fragmented Nuclei (%): 34%
  Population Healthy Nuclei (%): 45%
  Population Hoechst High Intensity Objects (%): 16%
  Population Membrane Permeable-Phenotype (%): 51%
  Population Mitochondria Different-Phenotype (%): 0%
  Population Mitotic Cells (%): 52%
  Population Normal (%): 83%
  Population Pyknosed Nuclei (%): 19%
  Population Tubulin-Different-Phenotype (%): 42%
  Total Cell Count: 118
[12]
  Population Apoptotic (%): 33%
  Population Fragmented Nuclei (%): 16%
  Population Healthy Nuclei (%): 77%
  Population Hoechst High Intensity Objects (%): 9%
  Population Membrane Permeable-Phenotype (%): 8%
  Population Mitochondria Different-Phenotype (%): 2%
  Population Mitotic Cells (%): 66%
  Population Normal (%): 90%
  Population Pyknosed Nuclei (%): 5%
  Population Tubulin-Different-Phenotype (%): 29%
